# Calls of active or inactive are those of the source. The rule behind the calls is not given here.
# Assays:
# [1] = biological target: Programmed cell death protein 1/Programmed cell death 1 ligand 1 (Homo sapiens) (UniProt Q15116+Q9NZQ7); experiment: Inhibition of human PD-1/PD-L1 interaction assessed as induction of PD-L1 dimerization at 1:1 molar ratio by 1H-15N HMQC NMR analysis; format: protein-complex assay
# Summary of the method: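 Recombinant human PD-L1 (residues 18–134), expressed in E. coli BL21(DE3), refolded and purified by SEC in PBS pH 7.4. 1D and 2D NMR spectra recorded for apo protein and with ligand at 1:1 molar ratio.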
# Jurkat = experiment: Cytotoxicity against human Jurkat T cells overexpressing PD-1 with luciferase reporter under the control of NFAT promoter at higher concentration incubated for 48 hrs by redox dye mix based analysis; format: toxicity, cell-based
# Summary of the method: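 Jurkat PD-1 effector cells (PD-1 overexpressing, luciferase reporter under NFAT promoter), 5000 cells/well, grown in RPMI 1640 with 10% FBS and 2 mM L-glutamine. Exposed 48 h to increasing compound concentrations, with DMSO held constant; DMSO alone as control. Values are mean ± SD of at least three independent experiments.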
# [2] = Ex vivo biodistribution in formalin fixed paraffin embedded tumor of human NCI-H358 cells expressing PD-L1 by immunohistochemistry staining based analysis relative to control; format: ADME, Neoplasm
# Summary of the method: (§1)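 FFPE xenograft tumours (ES2 or H358, PD-L1+/– knockout pairs) cut to 4 μm, deparaffinized at 60 °C with xylene, rehydrated, citrate pH 6.0 heat retrieval. Autoradiography: 30 min incubation with freshly formulated 18F-tracer at 0.2 MBq/mL, washed with cold PBS and water, dried, phosphor-plate exposure and quantification. Adjacent sections stained by IHC with anti-PD-L1 (5 μg/mL, clone 28-8, 60 min), DAB, hematoxylin counterstain.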
# [3] = Ex vivo drug localization in peripheral part of formalin fixed paraffin embedded tumor of human NCI-H358 cells expressing PD-L1 by immunohistochemistry staining based analysis; format: ADME, tissue-based, Neoplasm; summary of the method: as §1
# [4] = Ex vivo biodistribution in snap-frozen human tonsils overexpressing PD-L1 by autoradiography; format: ADME, Tonsil
# Summary of the method: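 Snap-frozen human tonsil sections, 10 min cold acetone, then 30 min incubation with freshly formulated 18F-tracer at 0.2 MBq/mL. Washed twice with cold PBS and once with water, dried, exposed to phosphor plates and quantified by phosphor imaging.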
# [5] = Ex vivo biodistribution in formalin fixed paraffin embedded tumor of human ES2 cells expressing PD-L1 by immunohistochemistry staining based analysis relative to control; format: ADME, Neoplasm; details: es-2; summary of the method: as §1
Structure (SMILES),inhibition [1],Activity (Jurkat),Drug uptake [2],Drug uptake [3],Drug uptake [4],Drug uptake [5]
N#Cc1c(-c2ccc(F)cc2)csc1OCc1ccc(CN)cc1,Active,Toxic,,,,
Cc1c(COc2cc(OCc3cccc(C#N)c3)c(CN3C[C@@H]([18F])C[C@@H]3C(=O)O)cc2Cl)cccc1-c1ccc2c(c1)OCCO2,,,40%,Active,Active,
Cc1c(COc2cc(OCc3cccc(C#N)c3)c(CN3C[C@@H](F)C[C@@H]3C(=O)O)cc2Cl)cccc1-c1ccc2c(c1)OCCO2,,Toxic,,,,
Cc1c(COc2cc(OCc3cccc(C#N)c3)c(CN3C[C@H](O)C[C@@H]3C(=O)O)cc2Cl)cccc1-c1ccc2c(c1)OCCO2,Active,Toxic,,,,
N#Cc1c(-c2ccc([18F])cc2)csc1OCc1ccc(CN)cc1,,,40%,Active,Active,Not Active

# Source: ChEMBL document CHEMBL5331144, “Design, Synthesis, and Biological Evaluation of 2-Hydroxy-4-phenylthiophene-3-carbonitrile as PD-L1 Antagonist and Its Comparison to Available Small Molecular PD-L1 Inhibitors” (J Med Chem, 2023)
